Bioassay records (PubChem BioAssay)
Rows were chosen to be rich in hits. Some 1.4% of all compounds tested hit in one or more screens of this group.
Myeloid diff 2 = induction of myeloid progenitor differentiation, primary screen, cell-based, flow cytometry, MLPCN library | actives 1% (n = 360,000) | AID 624256, 2012 | calls only at 10 µM | ER-HoxA9 myeloid progenitors, lysozyme-GFP differentiation;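 active = normalized GFP-positive differentiation at or above the plate's own cutoff, the solvent-only control mean plus 3 SD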;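 note: cells exposed to compound for four days before flow analysis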
Casp6 inh = human caspase-6 inhibitors, primary screen, biochemical, VEID-R110 fluorescence, single point, set 2. purified caspase-6, Z-VEID-R110 cleavage fluorescence. inhibition, % at 12.5 µM. actives 0.53% (n = 350,000). P55212;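 active = mean inhibition across replicates at least about 35%, with every replicate also reaching that limit, limit read from the data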;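 note: 0% = median of neutral control wells and 100% = no fluorescence left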
Target sequence (P55212 24-179 limits assumed): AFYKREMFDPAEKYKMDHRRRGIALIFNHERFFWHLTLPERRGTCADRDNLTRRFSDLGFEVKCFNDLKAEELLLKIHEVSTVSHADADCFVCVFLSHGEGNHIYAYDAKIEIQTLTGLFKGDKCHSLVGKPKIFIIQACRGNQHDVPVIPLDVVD
Target sequence (P55212 194-293 limits assumed): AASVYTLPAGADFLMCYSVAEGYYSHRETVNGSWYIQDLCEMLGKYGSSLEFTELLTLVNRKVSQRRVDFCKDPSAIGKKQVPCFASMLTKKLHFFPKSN
T cell modulator = modulators of CD8 T cell-vesicle binding, primary screen, mouse 2C CD8+ T cells, flow cytometry | response (vesicle binding), % at 7 µM | actives 0.068% (n = 330,000) | 2C CD8+ T cell-vesicle binding; stronger effect = lower value | AID 2052, 2009;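 active = response, share of CD8 T cells binding vesicles, and their 90th percentile fluorescence all below set limits, cut at about 80% in these data, passing the limit was not always enough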;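 note: values below 100% mean blocked vesicle binding to the CD8+ T cells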
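Assay system: 2C TCR transgenic mouse naive CD8+ T cells, MACS-purified | Read-out: CD8+ gate FL2 mean fluorescence as % of same-row positive control | Signal: High-throughput flow cytometry with anti-B7-1 and anti-CD8 staining | Timing: Binding step 1.5 h, 37 °C, antibody labelling 20 min, ice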
Vif inh = HIV Vif self-association inhibitors, primary screen, imaging, HEK293T, single point | HEK293T cells, Vif self-association by quenched fluorescence, 24 h | inhibition, % at 7.49 µM | actives 0.35% (n = 340,000) | AID 602346, 2012; in the data active = inhibition above about 50%, passing the limit was not always enough
The depositor's hits bear a star; ! = repeats disagree.

Results for CC(C)C[C@H]1CNC(=S)N1CC1CCCN1C[C@H](Cc1ccc(O)cc1)N1C[C@H](Cc2ccccc2)N(CC2CCCCCC2)C1=S (some centres undefined) ?
Myeloid diff 2: inactive; Casp6 inh: 2.2

Results for O=C(Nc1ccc(Cl)c(Cl)c1)N[C@@H]1CC[C@@H](CCNC(=O)c2ccc(F)cc2)O[C@@H]1CO ?
Casp6 inh: -2.5

What do the screens show for `O=c1oc2ccccc2nc1/C=C(\O)c1ccccc1`?
Myeloid diff 2: inactive; Casp6 inh: 6.9; T cell modulator: 390.3; Vif inh: 1.2

Results for N#C/C(=C/c1ccc(N2CCOCC2)o1)C(=O)Nc1ccccc1 ?
Myeloid diff 2: active; Casp6 inh: -17.8

How did CN1C(=O)C(C)(C)c2cc(S(=O)(=O)N3CCCCCC3)ccc21 do in these assays?
Myeloid diff 2: inactive; Casp6 inh: -0.7; T cell modulator: 519.6; Vif inh: 87.7*

Results for O=C(O)CCCC(=O)OCCCc1cc2ccccc2c(=O)o1 ?
Casp6 inh: 37.4*

Results for CCc1ccc(NC(=O)COC(=O)c2nc3nc(C)cc(C)n3n2)cc1 ?
Myeloid diff 2: inactive; Casp6 inh: 4.1; T cell modulator: inactive; Vif inh: -2.1

How did Cn1c(=O)c2c(nc(NCCNC(=O)c3ccco3)n2Cc2ccc(Cl)cc2Cl)n(C)c1=O do in these assays?
Myeloid diff 2: inactive; T cell modulator: 251.1

Results for CNC[C@@H]1Oc2ccc(NC(=O)CCCN(C)C)cc2CC(=O)N([C@@H](C)CO)C[C@H]1C ?
Casp6 inh: -2.3

Results for CN=C1NC(C)(C)C2CCC(C)(CC2)S1 ?
Myeloid diff 2: active; Casp6 inh: 4.3; Vif inh: 8.0

How did Cc1ccc(Cl)c2c1NC(=O)C2=O do in these assays?
Myeloid diff 2: inactive; Casp6 inh: 0.1; T cell modulator: 0.0*; Vif inh: -2.0

What do the screens show for `Cc1nn(C)c(NC(=O)c2ccccc2Cl)c1Br`?
Myeloid diff 2: inactive; Casp6 inh: -1.2; T cell modulator: 63.3; Vif inh: 7.9

How did CCCCCC(=O)Nc1ccc(Cc2ccncc2)cc1 do in these assays?
Myeloid diff 2: inactive; T cell modulator: 375.9; Vif inh: 80.1*

What do the screens show for `c1ccc(-n2cnnc2SCc2nc3ccccc3s2)cc1`?
Myeloid diff 2: active; T cell modulator: 643.9; Vif inh: 7.7

What do the screens show for `CCN(CC)c1ccc(/C=C2\C(=O)N(c3nnc(C)c(=O)[nH]3)N=C2C)cc1`?
Myeloid diff 2: inactive; Casp6 inh: 36.1*; T cell modulator: 42.3; Vif inh: -17.2

Results for CCC(=O)N(C)C[C@H]1Oc2cc(-c3ccncc3)ccc2S(=O)(=O)N([C@H](C)CO)C[C@@H]1C ?
Casp6 inh: 1.3

How did CCCC(=O)N1CC2(CN(C(=O)NC(C)C)C2)c2c(n(C)c3cc(OC)ccc23)[C@H]1CO do in these assays?
Casp6 inh: 0.3

Results for Cn1nc(NC(=O)C2CCC2C(=O)O)c2c(F)cccc21 (centres undefined) ?
Myeloid diff 2: inactive; Casp6 inh: 4.9; T cell modulator: inactive; Vif inh: 13.2

Results for N#C/C(=C\c1ccc(N2CCOCC2)o1)C(=O)NCC1CCCO1 (centres undefined) ?
Myeloid diff 2: inactive; Casp6 inh: 34.5; T cell modulator: 226.7; Vif inh: 111.2*

Results for O=S(=O)(c1ccccc1)N1CCCCN2[C@H](C1)[C@H](c1ccc(-c3cncnc3)cc1)[C@@H]2CO ?
Casp6 inh: -1.2

Results for Cn1nc(-c2ccc(Cl)cc2)c2cc(C(=O)N3CCN(c4ccccn4)CC3)sc21 ?
Myeloid diff 2: active; T cell modulator: 366.8; Vif inh: -10.4

What do the screens show for `Cn1nc(-c2ccc(Cl)cc2)c2cc(C(=O)N3CCN(c4ccccc4)CC3)sc21`?
Myeloid diff 2: inactive; Casp6 inh: 0.6; T cell modulator: 266.6; Vif inh: 9.0

Results for CCOc1ccc(OCCSc2nc(C)cc(=O)[nH]2)cc1 ?
Myeloid diff 2: inactive; T cell modulator: 139.7; Vif inh: 0.8

Results for CC(C)[N+]1=C2C=CC=CC=C2SC12C([N+](=O)[O-])=CC(=[N+]([O-])[O-])C=C2[N+](=O)[O-] (centres undefined) ?
Myeloid diff 2: active; Casp6 inh: 34.1; T cell modulator: 258.7; Vif inh: 0.1

How did COc1ccc(CN(C)C[C@H]2OCCCC[C@@H](C)Oc3ccc(NS(=O)(=O)c4ccc(C)cc4)cc3C(=O)N([C@@H](C)CO)C[C@@H]2C)cc1 do in these assays?
Casp6 inh: 2.2

How did COC(=O)[C@]12CCCCC=C1N(Cc1ccccc1)C(=O)[C@H](CC(=O)NCC13CC4CC(CC(C4)C1)C3)C2 do in these assays?
Myeloid diff 2: inactive; Casp6 inh: 54.1*

What do the screens show for `CO[C@@H]1CN(C)C(=O)c2cc(NC(=O)C3CC3)ccc2OC[C@H](C)N(C(=O)c2ccccc2F)C[C@@H]1C`?
Casp6 inh: 1.7

How did COCCN(C(=O)c1cc2c(s1)CCC2)c1c(N)n(CC(C)C)c(=O)[nH]c1=O do in these assays?
Myeloid diff 2: inactive; Casp6 inh: 52.3*; T cell modulator: 516.0; Vif inh: 1.3

How did COc1ccc(-n2c(Cc3cccn3C)nnc2SCC(=O)Nc2ccc(F)cc2F)cc1 do in these assays?
Myeloid diff 2: active; Casp6 inh: 0.1; T cell modulator: 70.6; Vif inh: 7.6

Results for Cc1cccc(NC(=O)Cn2nnc3sc4c(c3c2=O)CC(C)(C)OC4)c1 ?
Myeloid diff 2: inactive; Casp6 inh: 2.0; T cell modulator: 206.3; Vif inh: 3.0

What do the screens show for `Cc1c([N+](=O)[O-])cc(S(=O)(=O)Nc2ccncc2)cc1[N+](=O)[O-]`?
Myeloid diff 2: inactive; Casp6 inh: 8.1; T cell modulator: 287.6; Vif inh: 65.6*

Results for O=C(NCc1ccccc1Br)c1cccs1 ?
Myeloid diff 2: active; Casp6 inh: -0.1; Vif inh: 4.0

What do the screens show for `CN(C)C(=O)C[C@@H]1C[C@H]2c3cc(NC(=O)C4CCOCC4)ccc3O[C@H]2[C@H](CO)O1`?
Casp6 inh: -1.6

Results for COC(=O)C[C@@H]1CC[C@@H]2[C@H](COc3ccc(NC(=O)Nc4ccc(C#N)cc4)cc3C(=O)N2C)O1 ?
Casp6 inh: 0.0

What do the screens show for `COC(=O)c1cc(O)cc(OC)c1Oc1cc(C)cc(O)c1C(=O)O`?
Myeloid diff 2: inactive; Casp6 inh: 42.6*; T cell modulator: 186.0; Vif inh: 34.8

How did C[C@H](CO)N1C[C@H](C)[C@H](CN(C)CC2CC2)Oc2cc(/C=C/c3ccccc3)ccc2S1(=O)=O do in these assays?
Casp6 inh: -2.3
